# Reference: ChEMBL document CHEMBL1817577, “Pachastrissamine (jaspine B) and its stereoisomers inhibit sphingosine kinases and atypical protein kinase C” (Bioorg Med Chem, 2011)
# Tests used:
# [1] = biological target: Sphingosine kinase 1 (Homo sapiens) (UniProt Q9NYA1); experiment: Inhibition of N-terminal GST-fused sphingosine kinase 1 (1-384) expressed in baculovirus expression system assessed as inhibition of sphingosine phosphorylation after 1 hr by off-chip mobility shift assay; design: concentration or dose not given beside the values; details: concentration not given here
# How it was run: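 GST-fusion enzyme purified on glutathione sepharose. Compound series in DMSO diluted fourfold into 20 mM HEPES pH 7.5, 0.01% Triton X-100, 2 mM DTT. Reaction: 1 μM sphingosine, 25 μM ATP, 5 mM MgCl2, 1 h at room temperature (n = 4). Substrate and product separated electrophoretically; P/(P+S) ratio against no-enzyme and no-inhibitor controls; IC50 from concentration series.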
# [2] = biological target: T1, Sphingosine kinase 2 (Homo sapiens) (UniProt Q9NRA0); experiment: Inhibition of N-terminal GST-fused sphingosine kinase 2 (1-618) expressed in baculovirus expression system assessed as inhibition of sphingosine phosphorylation after 1 hr by off-chip mobility shift assay; design: concentration or dose not given beside the values; details: concentration not given here
# T1 sequence (whole entry): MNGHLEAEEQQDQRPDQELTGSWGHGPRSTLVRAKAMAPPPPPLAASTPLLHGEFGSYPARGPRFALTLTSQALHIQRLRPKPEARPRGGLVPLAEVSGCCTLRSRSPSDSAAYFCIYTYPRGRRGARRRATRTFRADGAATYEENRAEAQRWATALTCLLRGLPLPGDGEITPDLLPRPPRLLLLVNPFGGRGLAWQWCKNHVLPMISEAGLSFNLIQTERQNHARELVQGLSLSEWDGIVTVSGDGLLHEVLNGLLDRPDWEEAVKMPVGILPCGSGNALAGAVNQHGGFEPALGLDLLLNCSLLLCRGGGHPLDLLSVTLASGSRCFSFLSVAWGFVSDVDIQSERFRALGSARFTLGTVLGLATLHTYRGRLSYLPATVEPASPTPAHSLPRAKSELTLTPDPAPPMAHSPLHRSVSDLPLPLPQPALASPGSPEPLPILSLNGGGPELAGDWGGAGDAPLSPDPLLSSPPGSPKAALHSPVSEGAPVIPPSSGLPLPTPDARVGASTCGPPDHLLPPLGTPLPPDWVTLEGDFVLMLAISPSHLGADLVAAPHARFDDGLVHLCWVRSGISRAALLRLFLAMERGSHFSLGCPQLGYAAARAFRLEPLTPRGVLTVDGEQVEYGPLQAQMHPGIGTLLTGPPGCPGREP
# How it was run: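 Glutathione-sepharose-purified GST fusion tested over a concentration series (DMSO stock diluted fourfold in 20 mM HEPES pH 7.5, 0.01% Triton X-100, 2 mM DTT). Reaction: 1 μM sphingosine, 600 μM ATP, 5 mM MgCl2, 1 h at room temperature, n = 4. Electrophoretic P/(P+S) read-out normalized to controls; IC50 fitted.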
# [3] = biological target: Protein kinase C beta type (Homo sapiens) (UniProt P05771); experiment: Inhibition of N-terminal GST-fused PKCbeta2 (1-673) expressed in baculovirus expression system at 30 uM after 1 hr by off-chip mobility shift assay relative to control
# How it was run: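 Same buffer as the other conventional PKCs (20 mM HEPES pH 7.5, 0.01% Triton X-100, 2 mM DTT), with phosphatidylserine 50 μg/mL, diacylglycerol 5 μg/mL and 50 μM CaCl2. Reaction: 1 μM PKCθ substrate peptide (N-FL), 10 μM ATP, 5 mM MgCl2, 1 h at room temperature, duplicate. Substrate and product separated electrophoretically; inhibition from P/(P+S) versus no-enzyme and no-inhibitor controls.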
# [4] = biological target: Protein kinase C beta type (Homo sapiens) (UniProt P05771); experiment: Inhibition of N-terminal GST-fused PKCbeta1 (1-671) expressed in baculovirus expression system at 30 uM after 1 hr by off-chip mobility shift assay relative to control
# How it was run: (§1)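 Enzymes purified by glutathione sepharose. DMSO compound stock diluted fourfold into 20 mM HEPES pH 7.5, 0.01% Triton X-100, 2 mM DTT, with phosphatidylserine (50 μg/mL), diacylglycerol (5 μg/mL) and 50 μM CaCl2. Reaction: 1 μM PKCθ substrate peptide (N-FL), 25 μM ATP, 5 mM MgCl2, 1 h at room temperature (n = 2). Read-out is electrophoretic P/(P+S) ratio, normalized to no-enzyme and no-inhibitor controls.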
# [5] = biological target: Protein kinase C delta type (Homo sapiens) (UniProt Q05655); experiment: Inhibition of N-terminal GST-fused PKCdelta (1-676) expressed in baculovirus expression system at 30 uM after 1 hr by off-chip mobility shift assay relative to control
# How it was run: (§2)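 Lipid-activated reactions (phosphatidylserine 50 μg/mL, diacylglycerol 5 μg/mL), no CaCl2. Buffer is 20 mM HEPES pH 7.5, 0.01% Triton X-100, 2 mM DTT, with 1 μM N-FL PKCθ substrate peptide, 10 μM ATP and 5 mM MgCl2. Incubated 1 h at room temperature, n = 2. Product ratio P/(P+S) from electrophoretic peak heights, scaled between no-enzyme (100%) and no-inhibitor (0%) controls.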
# [6] = biological target: Protein kinase C gamma type (Homo sapiens) (UniProt P05129); experiment: Inhibition of N-terminal GST-fused PKCgamma (1-697) expressed in baculovirus expression system at 30 uM after 1 hr by off-chip mobility shift assay relative to control; how it was run: as §1
# [7] = biological target: Protein kinase C eta type (Homo sapiens) (UniProt P24723); experiment: Inhibition of N-terminal GST-fused PKCeta (1-683) expressed in baculovirus expression system at 30 uM after 1 hr by off-chip mobility shift assay relative to control
# How it was run: (§3)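 Buffer is HEPES pH 7.5 (20 mM), 0.01% Triton X-100, 2 mM DTT, with phosphatidylserine (50 μg/mL) and diacylglycerol (5 μg/mL) but no CaCl2. Reaction: 1 μM PKCθ substrate (N-FL), 25 μM ATP, 5 mM MgCl2, 1 h at room temperature, n = 2. Read-out is electrophoretic separation, P/(P+S) ratio, controls as 0% and 100% inhibition.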
# [8] = biological target: Protein kinase C theta type (Homo sapiens) (UniProt Q04759); experiment: Inhibition of N-terminal GST-fused PKCtheta (1-706) expressed in baculovirus expression system at 30 uM after 1 hr by off-chip mobility shift assay relative to control; how it was run: as §3
# [9] = biological target: Protein kinase C iota type (Homo sapiens) (UniProt P41743); experiment: Inhibition of N-terminal GST-fused PKClota (1-587) expressed in baculovirus expression system at 30 uM after 1 hr by off-chip mobility shift assay relative to control
# [10] = biological target: Protein kinase C alpha type (Homo sapiens) (UniProt P17252); experiment: Inhibition of N-terminal GST-fused PKCalpha (1-672) expressed in baculovirus expression system at 30 uM after 1 hr by off-chip mobility shift assay relative to control; how it was run: as §1
# [11] = biological target: T2, Protein kinase C zeta type (Homo sapiens) (UniProt Q05513); experiment: Inhibition of N-terminal GST-fused PKCzeta (1-592) expressed in baculovirus expression system at 30 uM after 1 hr by off-chip mobility shift assay relative to control
# T2 sequence (whole entry): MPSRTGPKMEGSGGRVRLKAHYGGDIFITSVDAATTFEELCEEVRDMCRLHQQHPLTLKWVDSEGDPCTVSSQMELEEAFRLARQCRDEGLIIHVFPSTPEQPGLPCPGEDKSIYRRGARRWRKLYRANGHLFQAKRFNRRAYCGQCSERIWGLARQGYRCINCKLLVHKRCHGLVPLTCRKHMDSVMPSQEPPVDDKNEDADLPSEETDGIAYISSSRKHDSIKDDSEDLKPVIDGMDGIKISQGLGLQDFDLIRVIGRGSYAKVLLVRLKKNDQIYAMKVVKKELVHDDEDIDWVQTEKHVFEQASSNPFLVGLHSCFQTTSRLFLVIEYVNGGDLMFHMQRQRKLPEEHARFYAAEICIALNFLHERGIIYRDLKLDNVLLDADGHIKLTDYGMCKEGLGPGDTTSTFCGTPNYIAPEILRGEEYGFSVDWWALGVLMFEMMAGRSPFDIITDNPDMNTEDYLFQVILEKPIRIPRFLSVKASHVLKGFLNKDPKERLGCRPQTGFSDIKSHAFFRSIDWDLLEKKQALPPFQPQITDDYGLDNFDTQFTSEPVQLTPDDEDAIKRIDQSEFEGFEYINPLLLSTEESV
# How it was run: (§4)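 No lipid cofactors and no calcium. Reaction buffer is 20 mM HEPES pH 7.5, 0.01% Triton X-100, 2 mM DTT, with 1 μM PKCθ substrate peptide (N-FL), 5 μM ATP and 5 mM MgCl2. Incubated 1 h at room temperature (n = 2). Electrophoretic mobility shift read-out of P/(P+S); normalized to no-enzyme and no-inhibitor controls.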
# [12] = biological target: T3, Protein kinase C epsilon type (Homo sapiens) (UniProt Q02156); experiment: Inhibition of N-terminal GST-fused PKCepsilon (1-737) expressed in baculovirus expression system at 30 uM after 1 hr by off-chip mobility shift assay relative to control; how it was run: as §2
# T3 sequence (whole entry): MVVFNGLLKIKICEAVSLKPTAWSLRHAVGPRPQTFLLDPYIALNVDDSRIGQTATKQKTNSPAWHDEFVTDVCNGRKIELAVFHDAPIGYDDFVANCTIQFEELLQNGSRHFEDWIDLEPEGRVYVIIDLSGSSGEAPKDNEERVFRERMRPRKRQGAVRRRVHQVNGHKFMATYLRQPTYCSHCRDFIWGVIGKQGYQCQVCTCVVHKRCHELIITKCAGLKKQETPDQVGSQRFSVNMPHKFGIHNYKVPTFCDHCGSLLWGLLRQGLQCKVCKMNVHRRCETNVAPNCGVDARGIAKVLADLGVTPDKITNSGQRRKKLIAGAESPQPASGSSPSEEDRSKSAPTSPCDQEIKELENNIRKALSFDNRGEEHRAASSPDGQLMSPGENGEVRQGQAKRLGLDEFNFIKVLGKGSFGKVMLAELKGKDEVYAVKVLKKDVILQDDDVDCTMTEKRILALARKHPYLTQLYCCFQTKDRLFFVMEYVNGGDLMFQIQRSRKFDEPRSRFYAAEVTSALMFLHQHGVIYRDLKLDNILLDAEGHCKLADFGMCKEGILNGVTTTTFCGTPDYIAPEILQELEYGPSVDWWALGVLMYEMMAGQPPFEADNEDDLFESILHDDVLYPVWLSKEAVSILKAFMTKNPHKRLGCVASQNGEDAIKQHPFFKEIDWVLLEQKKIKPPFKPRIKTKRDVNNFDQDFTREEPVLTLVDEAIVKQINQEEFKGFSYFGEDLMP
# [13] = biological target: Protein kinase C iota type (Homo sapiens) (UniProt P41743); experiment: Inhibition of N-terminal GST-fused PKClota (1-587) expressed in baculovirus expression system at 3 uM after 1 hr by off-chip mobility shift assay relative to control
# [14] = biological target: T2, Protein kinase C zeta type (Homo sapiens); experiment: Inhibition of N-terminal GST-fused PKCzeta (1-592) expressed in baculovirus expression system at 3 uM after 1 hr by off-chip mobility shift assay relative to control; how it was run: as §4
# Sequence of Protein kinase C iota type (Homo sapiens) (P41743 whole entry, looked up, the tested form may be a part): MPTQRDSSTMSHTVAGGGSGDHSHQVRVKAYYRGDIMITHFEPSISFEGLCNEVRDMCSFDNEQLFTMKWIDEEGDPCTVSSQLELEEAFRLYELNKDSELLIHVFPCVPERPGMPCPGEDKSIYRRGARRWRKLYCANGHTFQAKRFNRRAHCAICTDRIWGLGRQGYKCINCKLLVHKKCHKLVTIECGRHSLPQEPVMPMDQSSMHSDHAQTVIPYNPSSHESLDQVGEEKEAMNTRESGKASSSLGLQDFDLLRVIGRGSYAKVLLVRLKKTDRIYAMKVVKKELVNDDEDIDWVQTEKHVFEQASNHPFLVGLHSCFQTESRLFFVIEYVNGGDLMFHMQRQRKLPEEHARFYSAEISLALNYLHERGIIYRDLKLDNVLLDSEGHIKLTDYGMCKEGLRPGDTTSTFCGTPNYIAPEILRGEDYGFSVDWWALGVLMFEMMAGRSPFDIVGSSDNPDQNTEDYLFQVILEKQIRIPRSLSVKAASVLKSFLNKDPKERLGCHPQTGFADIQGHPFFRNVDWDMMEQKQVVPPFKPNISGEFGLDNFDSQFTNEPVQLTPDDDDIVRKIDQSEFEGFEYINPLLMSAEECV
# Sequence of Sphingosine kinase 1 (Homo sapiens) (Q9NYA1 whole entry, the tested form may be a part): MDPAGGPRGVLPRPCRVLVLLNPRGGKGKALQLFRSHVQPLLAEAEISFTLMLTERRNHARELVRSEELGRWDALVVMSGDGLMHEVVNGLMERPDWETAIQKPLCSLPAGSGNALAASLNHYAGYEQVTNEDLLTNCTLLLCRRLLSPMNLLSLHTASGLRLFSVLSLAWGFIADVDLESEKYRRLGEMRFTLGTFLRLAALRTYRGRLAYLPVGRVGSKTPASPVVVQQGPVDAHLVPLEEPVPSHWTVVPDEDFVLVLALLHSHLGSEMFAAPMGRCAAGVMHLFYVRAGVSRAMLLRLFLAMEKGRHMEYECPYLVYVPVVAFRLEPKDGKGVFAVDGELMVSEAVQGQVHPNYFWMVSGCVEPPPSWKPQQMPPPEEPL
# Sequence of Protein kinase C theta type (Homo sapiens) (Q04759 whole entry, looked up, the tested form may be a part): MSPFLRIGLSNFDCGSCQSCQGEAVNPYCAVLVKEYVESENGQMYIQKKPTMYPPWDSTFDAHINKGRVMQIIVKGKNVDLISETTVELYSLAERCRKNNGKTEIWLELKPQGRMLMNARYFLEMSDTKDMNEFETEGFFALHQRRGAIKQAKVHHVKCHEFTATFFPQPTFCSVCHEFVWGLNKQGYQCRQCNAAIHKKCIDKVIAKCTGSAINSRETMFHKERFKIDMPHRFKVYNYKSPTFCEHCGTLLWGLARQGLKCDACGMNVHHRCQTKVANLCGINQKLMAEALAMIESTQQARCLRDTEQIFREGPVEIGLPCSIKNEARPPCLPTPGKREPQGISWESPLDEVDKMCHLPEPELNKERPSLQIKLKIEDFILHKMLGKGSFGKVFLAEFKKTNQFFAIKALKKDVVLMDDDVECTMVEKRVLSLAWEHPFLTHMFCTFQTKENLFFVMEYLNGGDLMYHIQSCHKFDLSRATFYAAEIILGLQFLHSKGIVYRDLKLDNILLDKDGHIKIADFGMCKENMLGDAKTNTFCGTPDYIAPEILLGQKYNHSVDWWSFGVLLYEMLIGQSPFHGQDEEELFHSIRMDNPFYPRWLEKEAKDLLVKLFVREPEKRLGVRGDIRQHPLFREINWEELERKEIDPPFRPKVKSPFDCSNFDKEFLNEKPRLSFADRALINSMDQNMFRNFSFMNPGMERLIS
# Sequence of Protein kinase C delta type (Homo sapiens) (Q05655 whole entry, looked up, the tested form may be a part): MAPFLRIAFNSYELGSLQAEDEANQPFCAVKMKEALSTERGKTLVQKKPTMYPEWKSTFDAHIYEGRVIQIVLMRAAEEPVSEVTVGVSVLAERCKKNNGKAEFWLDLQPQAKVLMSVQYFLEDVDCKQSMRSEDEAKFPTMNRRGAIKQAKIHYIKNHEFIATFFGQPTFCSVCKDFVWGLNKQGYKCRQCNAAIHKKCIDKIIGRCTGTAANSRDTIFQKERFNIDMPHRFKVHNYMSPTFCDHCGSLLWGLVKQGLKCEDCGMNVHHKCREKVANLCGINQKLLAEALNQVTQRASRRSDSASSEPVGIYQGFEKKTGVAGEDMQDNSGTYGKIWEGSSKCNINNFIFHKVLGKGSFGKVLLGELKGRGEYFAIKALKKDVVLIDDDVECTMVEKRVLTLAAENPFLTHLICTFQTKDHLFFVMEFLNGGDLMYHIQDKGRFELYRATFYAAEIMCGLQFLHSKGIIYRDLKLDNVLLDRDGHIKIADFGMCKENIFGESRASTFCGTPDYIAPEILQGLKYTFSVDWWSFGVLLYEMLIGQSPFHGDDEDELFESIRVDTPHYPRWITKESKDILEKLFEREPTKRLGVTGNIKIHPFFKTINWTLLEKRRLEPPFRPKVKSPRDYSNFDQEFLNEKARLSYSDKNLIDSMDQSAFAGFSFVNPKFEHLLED
# Sequence of Protein kinase C beta type (Homo sapiens) (P05771 2-671 limits assumed): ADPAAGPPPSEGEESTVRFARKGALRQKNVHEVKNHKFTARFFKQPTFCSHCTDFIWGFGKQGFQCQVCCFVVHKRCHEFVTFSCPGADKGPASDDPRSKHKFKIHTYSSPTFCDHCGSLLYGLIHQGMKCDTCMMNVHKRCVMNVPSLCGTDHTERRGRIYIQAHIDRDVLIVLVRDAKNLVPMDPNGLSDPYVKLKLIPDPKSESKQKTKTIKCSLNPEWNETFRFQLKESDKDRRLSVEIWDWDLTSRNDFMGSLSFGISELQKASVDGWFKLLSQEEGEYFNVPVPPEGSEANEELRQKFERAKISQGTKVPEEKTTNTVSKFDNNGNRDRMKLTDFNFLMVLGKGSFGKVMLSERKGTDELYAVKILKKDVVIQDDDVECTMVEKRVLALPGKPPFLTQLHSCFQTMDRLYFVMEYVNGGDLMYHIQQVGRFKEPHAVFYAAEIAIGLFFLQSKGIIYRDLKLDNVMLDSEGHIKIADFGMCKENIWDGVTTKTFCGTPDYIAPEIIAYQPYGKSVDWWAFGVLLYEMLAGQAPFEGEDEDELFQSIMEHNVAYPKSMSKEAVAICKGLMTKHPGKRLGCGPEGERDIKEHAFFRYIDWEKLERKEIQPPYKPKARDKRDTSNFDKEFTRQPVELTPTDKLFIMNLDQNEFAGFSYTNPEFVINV
inhibition [1] [%],inhibition [2] [%],inhibition [3] [%],inhibition [4] [%],inhibition [5] [%],inhibition [6] [%],inhibition [7] [%],inhibition [8] [%],inhibition [9] [%],inhibition [10] [%],inhibition [11] [%],inhibition [12] [%],inhibition [13] [%],inhibition [14] [%],SMILES
4.6,6.6,27.9,48.5,69.6,48.6,56.6,39.8,98.5,32.7,100,37.4,50,50,CCCCCCCCCCCCCC[C@@H]1OC[C@H](N)[C@@H]1O
50,50,–,–,–,–,–,–,–,–,–,–,–,–,CCCCCCCCCCCCCC[C@@H]1OC[C@H](N)[C@H]1O
50,50,–,–,–,–,–,–,–,–,–,–,–,–,CCCCCCCCCCCCCC[C@H]1OC[C@H](N)[C@@H]1O
0.94,0.48,22.9,45.1,67.5,48.5,47,37.1,94.8,33.1,99.8,29.2,50,50,CCCCCCCCCCCCCC[C@@H]1OC[C@@H](N)[C@@H]1O

# Continued, compound first:
SMILES,inhibition [1] [%],inhibition [2] [%],inhibition [3] [%],inhibition [4] [%],inhibition [5] [%],inhibition [6] [%],inhibition [7] [%],inhibition [8] [%],inhibition [9] [%],inhibition [10] [%],inhibition [11] [%],inhibition [12] [%],inhibition [13] [%],inhibition [14] [%]
CCCCCCCCCCCCCC[C@H]1OC[C@H](N)[C@H]1O,50,50,–,–,–,–,–,–,–,–,–,–,–,–
CCCCCCCCCCCCC/C=C/[C@@H](O)[C@H](CO)N(C)C,50,50,44.3,68.5,83.9,49.2,43.8,47.1,100,35,99.1,40.4,–,–
CCCCCCCCCCCCCC[C@H]1OC[C@@H](N)[C@@H]1O,0.59,1.8,43.9,79.2,96.2,47.6,55.4,51.2,99.9,34,99.5,26.3,50,50
CCCCCCCCCCCCCC[C@H]1OC[C@@H](N)[C@H]1O,50,50,–,–,–,–,–,–,–,–,–,–,–,–
CCCCCCCCCCCCCC[C@@H]1OC[C@@H](N)[C@H]1O,50,50,–,–,–,–,–,–,–,–,–,–,–,–
